One data set has as its target CYP2C9 (Homo sapiens, UniProt P11712). The data set can be described thus: in vitro.
Another data set has as its target T1, CYP2B6 (Homo sapiens, UniProt P20813).
T1 sequence (P20813 whole entry): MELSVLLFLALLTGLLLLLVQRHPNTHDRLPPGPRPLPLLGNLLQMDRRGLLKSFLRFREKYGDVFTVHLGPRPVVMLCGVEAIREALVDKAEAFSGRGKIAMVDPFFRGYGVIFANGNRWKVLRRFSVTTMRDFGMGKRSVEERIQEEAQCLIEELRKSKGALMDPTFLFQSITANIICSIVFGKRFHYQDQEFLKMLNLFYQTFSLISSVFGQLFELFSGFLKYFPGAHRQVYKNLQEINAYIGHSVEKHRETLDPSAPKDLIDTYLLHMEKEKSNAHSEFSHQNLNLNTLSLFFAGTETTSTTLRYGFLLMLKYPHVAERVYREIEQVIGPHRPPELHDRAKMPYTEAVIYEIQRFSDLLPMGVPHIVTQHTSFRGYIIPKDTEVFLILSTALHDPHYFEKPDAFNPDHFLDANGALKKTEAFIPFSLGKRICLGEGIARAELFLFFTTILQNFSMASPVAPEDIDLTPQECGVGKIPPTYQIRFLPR
The data set can be described thus: in vitro.

The next data set has as its target T2, CYP1A2 (Homo sapiens, UniProt P05177).
T2 sequence (P05177 whole entry): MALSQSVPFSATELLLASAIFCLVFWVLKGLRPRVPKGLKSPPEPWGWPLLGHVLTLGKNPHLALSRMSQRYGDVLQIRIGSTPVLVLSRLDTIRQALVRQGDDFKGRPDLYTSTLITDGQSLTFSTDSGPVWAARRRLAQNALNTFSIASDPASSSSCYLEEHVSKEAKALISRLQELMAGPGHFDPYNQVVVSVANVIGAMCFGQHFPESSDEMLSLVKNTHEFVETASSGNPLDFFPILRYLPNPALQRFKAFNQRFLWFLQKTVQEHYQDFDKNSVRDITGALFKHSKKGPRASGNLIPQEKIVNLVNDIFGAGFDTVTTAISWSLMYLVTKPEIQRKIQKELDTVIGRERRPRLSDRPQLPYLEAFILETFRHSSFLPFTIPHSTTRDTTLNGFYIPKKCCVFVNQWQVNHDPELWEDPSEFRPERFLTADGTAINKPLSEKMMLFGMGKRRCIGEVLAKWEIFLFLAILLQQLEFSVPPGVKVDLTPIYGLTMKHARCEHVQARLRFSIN
Briefly: in vitro.

The target of another data set is CYP2D6 (Homo sapiens, UniProt P10635). Briefly: in vitro.
Data set [1] deals with T3, CYP2C8 (Homo sapiens, UniProt P10632).
T3 sequence (P10632 whole entry): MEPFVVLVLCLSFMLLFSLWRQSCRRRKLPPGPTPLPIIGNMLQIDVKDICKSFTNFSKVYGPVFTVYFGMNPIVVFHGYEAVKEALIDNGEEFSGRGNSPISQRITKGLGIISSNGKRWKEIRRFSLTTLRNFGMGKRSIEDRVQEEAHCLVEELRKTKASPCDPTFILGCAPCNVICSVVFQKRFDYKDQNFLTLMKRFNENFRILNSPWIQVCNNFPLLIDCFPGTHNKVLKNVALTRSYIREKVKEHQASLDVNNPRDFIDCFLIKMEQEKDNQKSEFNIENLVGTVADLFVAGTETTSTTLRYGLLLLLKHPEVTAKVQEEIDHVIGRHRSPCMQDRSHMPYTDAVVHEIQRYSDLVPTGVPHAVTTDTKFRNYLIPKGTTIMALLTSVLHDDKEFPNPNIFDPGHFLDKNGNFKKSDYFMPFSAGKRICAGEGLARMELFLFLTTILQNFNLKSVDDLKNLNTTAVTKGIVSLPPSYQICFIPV
The data set can be described thus: in vitro.

For data set [2], the target named is T4, CYP3A4 (Homo sapiens, UniProt P08684). The data set can be described thus: Time dependent inhibition of CYP3A4 (unknown origin) at 10 uM by LC/MS system. It counts as ADME. In a few lines: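 CYP3A4: human liver microsomes at 0.5 mg/mL in preincubation, 0.1 M sodium phosphate, NADPH-generating system, 0 or 30 min. Ten-fold dilution into incubation with 2.5 μM midazolam (final), 10 min. Each value is relative to the matched control without inhibitor. % enzyme inactivation = 100 × [1 − %control(30 min)/%control(0 min)]; 10% threshold.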

Data set [3] relates to Liver microsome. The data set can be described thus: Metabolic activation in human liver microsomes assessed as [3H]GSH adduct formation rate measured per mg of protein at 100 uM by [3H]GSH trapping assay. (In general: Microsomes from liver hold many membrane-bound enzymes, among them those of drug oxidation.)
The subject of data set [4] is Liver microsome. Briefly: Covalent binding in human liver microsomes measured per mg of protein using radiolabelled compound at 10 uM after 1 hr incubation by liquid scintillation counting.
Another data set deals with CYP2C19 (Homo sapiens, UniProt P33261). The data set can be described thus: in vitro.
Data set [5] deals with Liver microsome. The following applies: human, microsomes, 100 µM.
Data set [6] addresses T4, CYP3A4. The data set can be described thus: in vitro.
The nature of data set [7]: Intrinsic clearance for reactive metabolites formation assessed as summation of [3H]GSH adduct formation rate-based reactive metabolites formation and cytochrome P450 (unknown origin) inactivation rate-based reactive metabolites formation. To be noted: human.
A short description of data set [8]: Intrinsic clearance for reactive metabolites formation per mg of protein based on cytochrome P450 (unknown origin) inactivation rate by TDI assay. To be noted: human.
The target in data set [9] is T3, CYP2C8. Briefly: Time dependent inhibition of CYP2C8 (unknown origin) at 10 uM by LC/MS system. Type of data set: ADME. The procedure, abridged:
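CYP2C8 in human liver microsomes (1.0 mg/mL in preincubation), 0.1 M sodium phosphate, NADPH-generating system. Preincubation 0 or 30 min, then ten-fold dilution into incubation with 10 μM paclitaxel (final) for 10 min.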

Usually inhibition stands for the share of the control response that was lost under treatment. Lower therefore signals a weak effect.

T4 sequence (P08684 whole entry): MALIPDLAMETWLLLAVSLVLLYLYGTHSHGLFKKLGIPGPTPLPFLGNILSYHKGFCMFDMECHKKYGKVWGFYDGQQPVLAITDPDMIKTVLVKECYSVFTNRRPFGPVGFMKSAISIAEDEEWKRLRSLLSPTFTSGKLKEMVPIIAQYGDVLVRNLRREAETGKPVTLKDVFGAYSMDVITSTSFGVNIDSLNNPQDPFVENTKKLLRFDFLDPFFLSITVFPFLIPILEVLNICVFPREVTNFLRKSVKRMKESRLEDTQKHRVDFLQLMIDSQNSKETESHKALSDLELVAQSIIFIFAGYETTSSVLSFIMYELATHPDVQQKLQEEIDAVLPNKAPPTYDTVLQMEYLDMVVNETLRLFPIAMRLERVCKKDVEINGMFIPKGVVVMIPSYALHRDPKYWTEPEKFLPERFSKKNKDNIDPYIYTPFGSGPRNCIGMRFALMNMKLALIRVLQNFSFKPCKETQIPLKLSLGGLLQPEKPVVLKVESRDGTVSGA
CYP2C19, sequence (P33261 whole entry): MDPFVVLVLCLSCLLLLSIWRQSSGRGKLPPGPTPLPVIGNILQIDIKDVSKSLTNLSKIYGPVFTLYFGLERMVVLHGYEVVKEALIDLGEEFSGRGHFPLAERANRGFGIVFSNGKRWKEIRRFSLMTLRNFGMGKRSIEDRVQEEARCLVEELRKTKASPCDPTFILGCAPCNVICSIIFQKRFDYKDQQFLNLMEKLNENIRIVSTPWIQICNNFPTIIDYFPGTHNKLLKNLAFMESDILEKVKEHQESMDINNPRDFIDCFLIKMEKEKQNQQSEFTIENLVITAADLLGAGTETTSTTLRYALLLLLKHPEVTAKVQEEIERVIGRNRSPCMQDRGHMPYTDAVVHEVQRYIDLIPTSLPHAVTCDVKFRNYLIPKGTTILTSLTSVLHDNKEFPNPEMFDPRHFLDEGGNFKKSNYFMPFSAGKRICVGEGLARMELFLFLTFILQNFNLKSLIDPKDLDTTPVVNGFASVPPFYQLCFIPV
CYP2C9, sequence (P11712 whole entry): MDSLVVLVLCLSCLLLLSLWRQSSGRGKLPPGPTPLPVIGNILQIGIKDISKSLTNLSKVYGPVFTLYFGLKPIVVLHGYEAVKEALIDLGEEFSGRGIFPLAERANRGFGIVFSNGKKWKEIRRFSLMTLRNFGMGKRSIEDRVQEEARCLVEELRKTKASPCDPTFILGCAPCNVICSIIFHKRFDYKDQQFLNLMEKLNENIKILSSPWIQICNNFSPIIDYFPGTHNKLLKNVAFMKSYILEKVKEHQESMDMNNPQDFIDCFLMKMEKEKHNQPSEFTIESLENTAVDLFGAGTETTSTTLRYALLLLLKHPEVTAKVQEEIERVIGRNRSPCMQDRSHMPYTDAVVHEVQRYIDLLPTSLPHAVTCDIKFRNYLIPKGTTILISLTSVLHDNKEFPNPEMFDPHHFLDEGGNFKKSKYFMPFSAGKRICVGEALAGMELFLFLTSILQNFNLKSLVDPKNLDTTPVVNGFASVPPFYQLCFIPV
CYP2D6, sequence (P10635 whole entry): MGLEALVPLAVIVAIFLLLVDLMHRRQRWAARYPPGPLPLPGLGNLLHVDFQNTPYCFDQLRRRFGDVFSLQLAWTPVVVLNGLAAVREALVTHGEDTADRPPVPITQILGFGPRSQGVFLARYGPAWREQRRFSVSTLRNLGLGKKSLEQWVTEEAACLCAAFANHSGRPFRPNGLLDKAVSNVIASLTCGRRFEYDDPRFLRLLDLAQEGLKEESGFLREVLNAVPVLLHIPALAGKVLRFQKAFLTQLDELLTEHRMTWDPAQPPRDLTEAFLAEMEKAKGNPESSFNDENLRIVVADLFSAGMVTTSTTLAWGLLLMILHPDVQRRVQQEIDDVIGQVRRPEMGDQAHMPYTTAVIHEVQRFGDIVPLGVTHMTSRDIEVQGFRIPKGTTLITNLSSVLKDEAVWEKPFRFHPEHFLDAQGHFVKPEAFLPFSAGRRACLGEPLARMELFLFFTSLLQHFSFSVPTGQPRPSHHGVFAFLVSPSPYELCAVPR

Consider `CC(=O)Nc1ccc(O)cc1` [ACETAMINOPHEN], for which the inhibition at 100 µM at CYP2C9, against CYP2B6, against CYP1A2, on CYP2D6 and against CYP2C8 [1] was below 10% in each case. In addition, the inhibition at 10 µM at CYP3A4 [2] is below 10%.
On to `NC(=O)N1c2ccccc2C=Cc2ccccc21` [CARBAMAZEPINE], for which the inhibition at 100 µM against CYP2C9, against CYP2B6, on CYP2C19 (microsomes), on CYP1A2, at CYP2D6 and against CYP2C8 [1] was below 10% in each case. The Drug metabolism entry in the data set with Liver microsome [3] is “metabolite_not_detected”. In the data set with Liver microsome [4], this compound showed a PB of 3.3 pmol. Besides, on CYP3A4 [2], the inhibition at 10 µM was below 10%.
In turn, `O=C(O)Cc1ccccc1Nc1c(Cl)cccc1Cl` [DICLOFENAC] registered a CLH in the data set on Liver microsome [5] of 0.01 µL/min/mg. Also, the inhibition at 100 µM on CYP2C9, at CYP3A4 [6], at CYP2B6, at CYP2C19 (microsomes), against CYP1A2 and on CYP2D6 was below 10% each time. The inhibition at 100 µM against CYP2C8 [1] was below 10%. The Drug metabolism in the data set with Liver microsome [3] is reported as 1 pmol/min. Further, the clearance in data set [7] was 0.01 µL/min/mg.
`CC[C@H]1OC(=O)[C@H](C)[C@@H](O[C@H]2C[C@@](C)(OC)[C@@H](O)[C@H](C)O2)[C@H](C)[C@@H](O[C@@H]2O[C@H](C)C[C@H](N(C)C)[C@H]2O)[C@](C)(O)C[C@@H](C)C(=O)[C@H](C)[C@@H](O)[C@]1(C)O` [ERYTHROMYCIN]: the clearance in data set [8] and in data set [7] was 0.021 µL/min/mg each time. For the same compound, the inhibition at 100 µM is below 10% against CYP2C9; 45% against CYP3A4 [6]; below 10% at CYP2B6; below 10% on CYP2C19 (human liver microsomes); below 10% at CYP1A2; below 10% against CYP2D6. The same compound had an inhibition at 100 µM at CYP2C8 [1] below 10%. For the same compound, the Drug metabolism entry in the data set with Liver microsome [3] is on record as “metabolite_not_detected”. The compound also displayed a PB with Liver microsome [4] of 57.1 pmol.
Take `CC(C)C(=O)Nc1ccc([N+](=O)[O-])c(C(F)(F)F)c1` [FLUTAMIDE]: the CLH in the data set on Liver microsome [5] is 0.02 µL/min/mg. Moreover, the inhibition at 100 µM on CYP2C9, on CYP3A4 [6], against CYP2B6, at CYP2C19 (human liver microsomes), against CYP1A2 and at CYP2D6 was below 10% in each case. At CYP2C8 [1], this compound displayed an inhibition at 100 µM below 10%. The Drug metabolism in the data set on Liver microsome [3] is recorded as 2 pmol/min. Further, in the data set on Liver microsome [4], the PB is reported as 178 pmol. Moreover, the clearance in [7] worked out at 0.02 µL/min/mg.
As to `COc1ccc2c(c1)c(CC(=O)O)c(C)n2C(=O)c1ccc(Cl)cc1` [INDOMETHACIN], the clearance in data set [8] and in data set [7] was 0.001 µL/min/mg each time. In addition, the inhibition at 100 µM against CYP2C9, against CYP3A4 [6], at CYP2B6, against CYP2C19 (human liver microsomes), at CYP1A2 and against CYP2D6 was below 10% each time. Besides, the inhibition at 100 µM at CYP2C8 [1] amounted to 14%. In the data set on Liver microsome [3], the Drug metabolism entry is recorded as “metabolite_not_detected”. Moreover, the PB with Liver microsome [4] came out at 14.7 pmol.
In the data set with Liver microsome [5], `Cc1ccnc2c1NC(=O)c1cccnc1N2C1CC1` [NEVIRAPINE] displayed a CLH of 0.012 µL/min/mg. The figures for the clearance in data set [8] and in data set [7] were 0.001 µL/min/mg and 0.013 µL/min/mg, respectively. Further, the inhibition at 100 µM against CYP2C9 was below 10%; against CYP3A4 [6] it was below 10%; on CYP2B6, below 10%; against CYP2C19 (human liver microsomes), 12%; against CYP1A2, below 10%; against CYP2D6 it was below 10%. The same compound came in with an inhibition at 100 µM at CYP2C8 [1] below 10%. Moreover, the Drug metabolism in the data set on Liver microsome [3] stood at 1.2 pmol/min. The compound further returned a PB with Liver microsome [4] of 19.1 pmol.
In the data set on Liver microsome [5], `Cc1cc2c(s1)Nc1ccccc1N=C2N1CCN(C)CC1` [OLANZAPINE] gave a CLH of 0.113 µL/min/mg. Moreover, the values for the clearance in [8] and in data set [7] were 0.006 µL/min/mg and 0.119 µL/min/mg, respectively. Besides, the inhibition at 100 µM against CYP2C9 was below 10%; on CYP3A4 [6] it was below 10%; against CYP2B6, below 10%; on CYP2C19 (human liver microsomes), below 10%; against CYP1A2, below 10%; against CYP2D6 it was 63%. For the same compound, the inhibition at 100 µM against CYP2C8 [1] was below 10%. Further, the Drug metabolism in the data set on Liver microsome [3] turned out to be 11.3 pmol/min. In the data set with Liver microsome [4], this compound returned a PB of 138.9 pmol.
Consider `O=C1NC(=O)C(c2ccccc2)(c2ccccc2)N1` [PHENYTOIN], for which the CLH with Liver microsome [5] stood at 0.012 µL/min/mg. Further, the inhibition at 100 µM against CYP2C9, at CYP3A4 [6], against CYP2B6, against CYP2C19 (microsomes), at CYP1A2 and at CYP2D6 was below 10% each time. The inhibition at 100 µM against CYP2C8 [1] was below 10%. For the same compound, the Drug metabolism in the data set on Liver microsome [3] amounted to 1.2 pmol/min. In the data set on Liver microsome [4], this compound had a PB of 4.4 pmol. In data set [7], the clearance was 0.012 µL/min/mg.
Consider `Nc1c2c(nc3ccccc13)CCCC2` [TACRINE], for which the clearance in [8] and in [7] was 0.007 µL/min/mg throughout. In addition, the inhibition at 100 µM against CYP2C9 is below 10%; at CYP3A4 [6], below 10%; at CYP2B6, below 10%; on CYP2C19 (microsomes), below 10%; against CYP1A2, 28%; on CYP2D6 it was 24%. For the same compound, the inhibition at 100 µM at CYP2C8 [1] is below 10%. Besides, the Drug metabolism entry with Liver microsome [3] is listed as “metabolite_not_detected”. Also, the PB in the data set on Liver microsome [4] turned out to be 137 pmol.
In turn, `CC/C(=C(\c1ccccc1)c1ccc(OCCN(C)C)cc1)c1ccccc1` [TAMOXIFEN] came in with an inhibition at 10 µM at CYP2C8 [9] below 10%. Also, in the data set with Liver microsome [3], the Drug metabolism result was “metabolite_not_detected”. Further, the PB in the data set on Liver microsome [4] was 11.5 pmol. Also, the inhibition at 100 µM against CYP3A4 [6], against CYP2B6, against CYP2C19 (microsomes) and against CYP1A2 was below 10% each time.
Regarding `CC(=O)CC(c1ccccc1)c1c(O)c2ccccc2oc1=O` (configuration not stated) [WARFARIN], the clearance in data set [8] and in data set [7] was 0.003 µL/min/mg in each case. For the same compound, the inhibition at 100 µM is below 10% at CYP2C9; below 10% against CYP3A4 [6]; below 10% on CYP2B6; below 10% on CYP2C19 (human liver microsomes); 19% at CYP1A2; below 10% against CYP2D6. The compound also showed an inhibition at 100 µM against CYP2C8 [1] below 10%. Besides, the Drug metabolism entry with Liver microsome [3] is “metabolite_not_detected”. The same compound yielded a PB in the data set on Liver microsome [4] of 15.9 pmol.

Source of the values: ChEMBL document CHEMBL3526118, “Combination of GSH trapping and time-dependent inhibition assays as a predictive method of drugs generating highly reactive metabolites” (Drug Metab Dispos, 2011).
